# Compound activity: PubChem BioAssay, several laboratories
# DNMT1 inh – human DNMT1 methyltransferase inhibitors, primary screen, biochemical, molecular beacon, fluorescence, HinP1I cleavage, uHTS. 360,000 tested, 0.83% active. AID 588458, 2011. inhibition (reported as % activation of signal), % at 10 µM; in the data active = inhibition above about 50%
# DSG3 Ab inh – inhibitors of pemphigus antibody binding to DSG3, primary screen, biochemical, bead-based, flow cytometry, scFv-GFP. 310,000 tested, 0.48% active. Desmoglein-3 (Homo sapiens), P32926. DSG3-coupled beads, scFv-anti-DSG3-GFP binding; hits give low values. binding (percent of control), % at 10 µM;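 active = binding more than 3 SD below its plate's average and above zero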;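 note: hits lower antibody fragment binding to DSG3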
# SUMO1 PPI mod – modulators of SUMO1 protein-protein interactions, primary screen, biochemical, uHTS; 360,000 tested, 0.33% active; inhibition, % at 20 µM; SUMO1 binding to a labelled peptide, TR-FRET, 1 h; Small ubiquitin-related modifier 1 (Homo sapiens), P63165; in the data active = inhibition above about 37%
# MBD2 DNA inh – inhibitors of MBD2 binding to methylated DNA, primary screen, biochemical, TR-FRET, DNA-binding domain, human; MBD2 binding to methylated oligonucleotide; 370,000 tested, 0.31% active; inhibition, % at 4.4 µM; AID 686964, 2013; Methyl-CpG-binding domain protein 2 (Homo sapiens), Q9UBB5; in the data active = inhibition above about 13%
# UHRF1 binding – UHRF1 methylated DNA binding inhibitors, primary screen, counter-screen for MBD2 inhibitor project, biochemical, TR-FRET, human UHRF1, single concentration; E3 ubiquitin-protein ligase UHRF1 (Homo sapiens), Q96T88; UHRF1 binding to methylated oligo; inhibition, % at 4.4 µM; 370,000 tested, 0.75% active; AID 687016, 2013;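 note: UHRF1 SRA domain binding a hemimethylated CpG hairpin DNA probe; 0% = median of test compound wells and 100% = reference inhibitor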
# HCV NS3 hel inh – inhibitors of HCV NS3 helicase, primary screen, biochemical, Cy5 molecular beacon fluorescence | Hepatitis C virus NS3 helicase | NS3 helicase DNA unwinding | inhibition, % at 10.9 µM | 290,000 tested, 0.56% active | AID 1800, 2009;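 active = inhibition above the mean of all tested compounds plus 3 SD, set per campaign, cut at about 35% in these data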;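 note: 0% = DMSO wells and 100% = thioflavine S control wells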
#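 Test system: hepatitis C virus NS3 helicase domain fragment enzyme. Also added: annealed dual-labelled DNA beacon duplex, ATP-started. Timing: 60 min unwinding reaction at 25 °C after ATP addition. Technique: Cy5 fluorescence. Measure: % inhibition of unwinding.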
# UHRF1 ctr MBD2 – UHRF1 methylated DNA binding inhibitors, counter-screen for MBD2 inhibitor project, biochemical, TR-FRET, human UHRF1; shares compounds with MBD2 DNA inh; UHRF1 binding to methylated oligonucleotide; inhibition, % at 4.4 µM; 1,000 tested, 25% active; AID 720530, 2013;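 note: UHRF1 SRA domain binding a labeled hemimethylated CpG hairpin DNA; 0% = vehicle only and 100% = reference inhibitor with vehicle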
# MBD2 DBD conf – inhibitors of MBD2 binding to methylated DNA, confirmation, biochemical, TR-FRET, DNA-binding domain, human; shares compounds with MBD2 DNA inh; TR-FRET MBD2-DBD binding to methylated oligonucleotide; inhibition, % at 4.4 µM; 1,000 tested, 26% active; in the data active = inhibition above about 14%
# * = called active by the depositor; nt = no result shown. A selection: hits, their analogues and other compounds. The true share with any hit is near 2.5%. Cut-off read from the data, not from the text of the source, unless noted: active = inhibition above about 21%; inactive = the rest.
SMILES,DNMT1 inh,DSG3 Ab inh,SUMO1 PPI mod,MBD2 DNA inh,UHRF1 binding,HCV NS3 hel inh,UHRF1 ctr MBD2,MBD2 DBD conf
CC(C)COc1nc2ccccc2nc1C(C#N)C(=O)NC1CCCCC1 (stereo not drawn),-5.7,98.9,-4.4,-3.0,0.0,-0.6,nt,nt
CN(C)c1ccc(C=c2c3ccccc3n3c2cc(-c2ccccc2)[n+]3C)cc1,29.4,nt,-61.3,22.1*,40.5*,nt,64.1*,56.2*
CC(C)c1nnc(NC(=O)Cc2cccs2)s1,-2.4,99.1,-0.2,-1.5,0.3,-4.4,nt,nt
O=C(CNC(=O)c1ccccc1)OCN1C(=O)c2ccccc2C1=O,2.2,101.0,-4.1,14.5*,2.4,nt,7.6,4.4
O=C(NCc1ccccn1)c1c(-c2ccccc2)sc2ccccc12,41.9,103.2,-2.7,16.0*,22.3*,nt,9.8,7.3
Cc1cccc(CN2CCN(C3CN(Cc4cn(Cc5ccc(Cl)cc5)nn4)S(=O)(=O)C3)CC2)c1 (stereo not drawn),nt,nt,0.1,13.2*,15.1,nt,5.7,5.1
CC(=O)Nc1sc2c(c1-c1nc3ccccc3s1)CN(C(C)C)C2,nt,nt,nt,14.1*,-4.6,nt,11.1,28.5*
Cc1cccc(N2CCN(S(=O)(=O)c3ccc4c(c3)n(C)c(=O)c(=O)n4C)CC2C)c1 (stereo not drawn),25.0,97.3,-2.8,4.8,3.5,5.0,nt,nt
O=c1c(-c2ccc(O)cc2)coc2c([C@@H]3O[C@H](CO)[C@@H](O)[C@H](O)[C@H]3O)c(O)ccc12,4.4,99.3,-6.4,1.6,-0.6,nt,nt,nt
S=C(NC1CCCC1)N1CCOCC1,4.0,85.0,-3.0,1.7,-1.3,5.8,nt,nt
Oc1c(CN2CCOCC2)cc(CN2CCOCC2)c(O)c1O,57.5*,106.1,-9.7,34.8*,70.4*,nt,6.0,6.5
CCCCCn1c(=NC(=O)c2cccnc2)c(C#N)cc2c(=O)n3cccc(C)c3nc21,-2.2,87.1,-4.3,-3.5,-0.5,nt,nt,nt
CCN(CC)S(=O)(=O)c1ccc(N2CCCCC2)c(NC(=O)/C=C/c2ccc(OC)c(OC)c2)c1,-1.6,98.8,-1.3,-3.1,-1.2,-23.0,nt,nt
CC1=NN(c2ccc(F)cc2)C(=O)C1C(c1cccc(O)c1)c1c(C)[nH]n(-c2ccc(F)cc2)c1=O (stereo not drawn),-23.6,102.8,13.3,19.3*,19.0,27.1,1.5,-1.2
COCCCn1cc(CN2CC(N3CCN(C)CC3)CS2(=O)=O)nn1 (stereo not drawn),nt,nt,6.5,13.5*,19.6,nt,12.3,6.0
Cc1ccc(C2NC(=S)NC3=C2C(=O)CCC3)cc1 (stereo not drawn),-1.6,99.7,4.3,13.8*,24.4*,-4.7,0.6,2.2
CCOc1ccc(C2SCC(=O)N2c2c(C)n(C)n(-c3ccccc3)c2=O)cc1 (stereo not drawn),-3.8,105.1,2.2,16.0*,5.9,-5.2,9.8,3.3
CS(=O)(=O)c1ccc(C2=C(c3ccccc3)C(=O)OC2)cc1,2.7,nt,-11.8,33.4*,34.4*,nt,45.6*,45.4*
COC(=O)c1sc2nc(-c3ccco3)ccc2c1N,-2.2,100.9,11.3,16.1*,55.1*,34.1,7.9,-1.2
